Reference: article PMC5458759 (Genes & Development, 2017)

Columns and labels:
ERL2^LRR = assay: Pull-down assay with 6xHis-tagged ERL2^LRR; type: binding, Arabidopsis; conditions: Ni resin, SDS-PAGE, Coomassie blue; without TMM^LRR
Outline: (§1)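 Purified C-terminal 6xHis-tagged receptor LRR, from High Five cells, was mixed with excess EPF-family peptide and Ni resin for 30 min on ice. The resin was washed four times in 25 mM Tris pH 8.0, 250 mM NaCl, 15 mM imidazole, then heated 5 min at 100°C in SDS loading buffer. Bound protein was detected by SDS-PAGE with Coomassie staining.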

ER^LRR [1] = assay: Gel filtration assay with ER^LRR; type: binding, Arabidopsis; conditions: 10 mM Bis-Tris pH 6.0, 100 mM NaCl; incubated 30 min at 4°C
Outline: (§2)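 LRR ectodomains were expressed in High Five insect cells by baculovirus at 22°C; for complexes, the ERf and TMM viruses were added together. Protein was purified from the supernatant by Ni-NTA and then size exclusion. Receptor and EPF-family peptide were mixed, held 30 min at 4°C, then run on Superdex 200 in 10 mM Bis-Tris pH 6.0, 100 mM NaCl. Fractions were analysed by SDS-PAGE with Coomassie staining.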

ERL1^LRR [2] = assay: Gel filtration assay with ERL1^LRR; type: binding, Arabidopsis; conditions: 10 mM Bis-Tris pH 6.0, 100 mM NaCl; incubated 30 min at 4°C
Outline: as §2

ERL1^LRR [3] = assay: Pull-down assay with 6xHis-tagged ERL1^LRR; type: binding, Arabidopsis; conditions: Ni resin, SDS-PAGE, Coomassie blue; without TMM^LRR
Outline: as §1

ER^LRR–TMM^LRR complex = assay: Gel filtration assay with ER^LRR–TMM^LRR complex; type: binding, Arabidopsis; conditions: 10 mM Bis-Tris pH 6.0, 100 mM NaCl; incubated 30 min at 4°C
Outline: as §2

ER^LRR [4] = assay: Pull-down assay with 6xHis-tagged ER^LRR; type: binding, Arabidopsis; conditions: Ni resin, SDS-PAGE, Coomassie blue; without TMM^LRR
Outline: as §1

ERL1^LRR–TMM^LRR complex = assay: Gel filtration assay with ERL1^LRR–TMM^LRR complex; type: binding, Arabidopsis; conditions: 10 mM Bis-Tris pH 6.0, 100 mM NaCl; incubated 30 min at 4°C
Outline: as §2

[5] = target: ERL1^LRR–TMM^LRR complex (Arabidopsis thaliana) (UniProt C0LGW6); assay: ITC

Kd [5]	Substance	interaction with ERL2^LRR in pull-down (ERL2^LRR)	interaction with ER^LRR alone in gel filtration (ER^LRR [1])	interaction with ERL1^LRR alone in gel filtration (ERL1^LRR [2])	interaction with ERL1^LRR in pull-down (ERL1^LRR [3])	interaction with ER^LRR–TMM^LRR in gel filtration (comigration) (ER^LRR–TMM^LRR complex)	interaction with ER^LRR in pull-down (ER^LRR [4])	interaction with ERL1^LRR–TMM^LRR in gel filtration (comigration) (ERL1^LRR–TMM^LRR complex)
–	EPF2: cysteine-rich EPF family peptide, residues 69–120, expressed in insect cells (TGSSLPDCSYACGACSPCKRVMISFECSVAESCSVIYRCTCRGRYYHVPSRA)	none of the three ERf proteins displayed interaction	no binding	no binding	none of the three ERf proteins displayed interaction	strong interaction	none of the three ERf proteins displayed interaction	strong interaction
–	EPF1: cysteine-rich EPF family peptide, residues 53–104, expressed in High Five insect cells (AGSRLPDCSHACGSCSPCRLVMVSFVCASVEEAETCPMAYKCMCNNKSYPVP)	–	no binding	no binding	–	strong interaction	–	strong interaction
420 nM	EPFL4–EPF1, swapped EPFL4 mutant with the apical loop region of EPF1 (peptide)	–	–	–	–	–	–	–
–	EPFL6: EPF family growth regulatory peptide, residues 106–156 (LGSSPPRCSSKCGRCTPCKPVHVPVPPGTPVTAEYYPEAWRCKCGNKLYMP)	sufficient for interaction	–	–	sufficient for interaction	–	sufficient for interaction	–
